# Assay results taken from ChEMBL document CHEMBL5649168, “Discovery of a selective catalytic p300/CBP inhibitor that targets lineage-specific tumours” (Nature, 2017).
# Calls of active or inactive are those of the source. No cut-off for these calls is given here.
# Assays:
# [1] = target: T1, Histone acetyltransferase p300 (Homo sapiens, UniProt Q09472); test: Inhibition of p300 HAT domain (unknown origin) using Biotin-C6-GRGKGGKGLGKGGAK as substrate pretreated with enzyme for 30 mins followed by incubation with substrate for 1 hr by radiometric scintillation proximity assay
# [2] = target: T2, CREB-binding protein/Histone acetyltransferase p300 (Homo sapiens, UniProt Q09472+Q92793); conditions: 22Rv1, dose 0.3-3 mM
# [3] = target: T1, Histone acetyltransferase p300; test: Binding affinity to recombinant human p300 HAT domain expressed in Escherichia coli BL21-CodonPlus(DE3)-RIL cells assessed as dissociation constant using CMLVELHTQSQDRF as substrate by surface plasmon resonance analysis
# [4] = target: T2, CREB-binding protein/Histone acetyltransferase p300; test: Inhibition of p300/CBP in human 22Rv1 cells assessed as reduction in H3K18Ac level incubated for 24 hrs by Hoechst 33342 staining based high content microscopy analysis; assay type: cell-based
# Method in brief: (§1)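 Cells received an 8-point half-log dilution series from 10 µM. They were then fixed in 10% formaldehyde (10 min, RT), permeabilised with 0.1% Triton X-100 and blocked with 1% BSA for 1 h. Primary antibodies were applied overnight at 4 °C, followed by Alexa488 anti-rabbit, Alexa555 anti-mouse and Hoechst 33342 for 1 h. Fifteen fields per well were imaged and average mean intensity taken. EC50 came from a sigmoidal fit.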
# [5] = target: T2, CREB-binding protein/Histone acetyltransferase p300; test: Inhibition of p300/CBP in human 22Rv1 cells assessed as reduction in H3K9Ac level incubated for 3 hrs by Hoechst 33342 staining based high content microscopy analysis; assay type: cell-based; method in brief: as §1
# [6] = target: T2, CREB-binding protein/Histone acetyltransferase p300; test: Inhibition of p300/CBP in human 22Rv1 cells assessed as reduction in H3K27Ac level incubated for 24 hrs by Hoechst 33342 staining based high content microscopy analysis; assay type: cell-based; method in brief: as §1
# CREB-binding protein = CREB-binding protein (Homo sapiens, UniProt Q92793); test: (§2) Inhibition of N-terminal 6His-Flag tagged CBP-BHC domain (1072 to 1859 residues) (unknown origin) expressed in Sf9 cells using the Bac-to-Bac baculovirus system under EDTA-free condition using biotinylated synthetic Histone-H4 peptide incubated for 30 mins followed by substrate addition and measured after 1hr by TR-FRET assay
# [7] = target: T2, CREB-binding protein/Histone acetyltransferase p300; test: Inhibition of p300/CBP in human 22Rv1 cells assessed as reduction in H3K18Ac level incubated for 1 hr by Hoechst 33342 staining based high content microscopy analysis; assay type: cell-based; method in brief: as §1
# [8] = target: T2, CREB-binding protein/Histone acetyltransferase p300; test: Inhibition of p300/CBP in human PC-3 cells assessed as reduction in H3K18Ac level incubated for 3 hrs by Hoechst 33342 staining based high content microscopy analysis; assay type: cell-based
# [9] = target: T2, CREB-binding protein/Histone acetyltransferase p300; test: Inhibition of p300/CBP in human PC-3 cells assessed as reduction in H3K27Ac level incubated for 3 hrs by Hoechst 33342 staining based high content microscopy analysis; assay type: cell-based
# Method in brief: (§3)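 PC-3 cells were plated overnight on collagen I-coated plates. They were treated with an 8-point half-log series from 10 µM, then fixed in 10% formaldehyde, permeabilized in 0.1% Triton X-100 and blocked in 1% BSA. Mean intensity was imaged over 15 fields per well; EC50 from sigmoidal fit.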
# MAO-B = MAO-B (Homo sapiens, UniProt P27338); test: Inhibition of human recombinant MAO-B at 10 uM by radioligand binding assay relative to control
# [10] = target: T2, CREB-binding protein/Histone acetyltransferase p300; test: Inhibition of p300/CBP in human 22Rv1 cells assessed as reduction in H3K18Ac level incubated for 3 hrs by Hoechst 33342 staining based high content microscopy analysis; assay type: cell-based; method in brief: as §1
# [11] = target: T2, CREB-binding protein/Histone acetyltransferase p300; test: Inhibition of p300/CBP in human 22Rv1 cells assessed as reduction in H3K9Ac level incubated for 24 hrs by Hoechst 33342 staining based high content microscopy analysis; assay type: cell-based; method in brief: as §1
# MAO-A = MAO-A (Homo sapiens, UniProt P21397); test: Inhibition of MAO-A (unknown origin) at 10 uM by radioligand binding assay relative to control
# [12] = target: T1, Histone acetyltransferase p300; test: as §2, with “p300-BHC” for “CBP-BHC”, “(1036” for “(1072”, “1822” for “1859”
# Method in brief: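 TR-FRET acetylation of biotinylated histone H4 peptide. Buffer: 100 mM HEPES pH 7.9, 100 mM KCl, 40 µg/mL BSA, 1 mM DTT, 0.01% Triton X-100. The EDTA-free run used protein purified without EDTA and buffer without EDTA. Enzyme at 0.6 nM was preincubated 30 min with compound (3-fold series, 50 µM to 0.00075 µM). Substrates were 2 µM peptide and 0.5 µM acetyl-CoA, 1 h at room temperature. Read by Eu-anti-acetyl-H4 / ULight-streptavidin; IC50 from sigmoidal fit.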
# [13] = target: T2, CREB-binding protein/Histone acetyltransferase p300; test: Inhibition of p300/CBP in human 22Rv1 cells assessed as reduction in H3K9Ac level incubated for 1 hr by Hoechst 33342 staining based high content microscopy analysis; assay type: cell-based; method in brief: as §1
# [14] = target: T2, CREB-binding protein/Histone acetyltransferase p300; test: Inhibition of p300/CBP in human PC-3 cells assessed as reduction in H3K9Ac level incubated for 3 hrs by Hoechst 33342 staining based high content microscopy analysis; assay type: cell-based; method in brief: as §3
# [15] = target: Ca2+ channel (L, dihydropyridine site) (Homo sapiens, UniProt O60840+Q01668+Q13698+Q13936); test: Inhibition of Ca2+ channel (L, dihydropyridine site) (unknown origin) at 10 uM by radioligand binding assay relative to control; assay type: protein assay
# T1 sequence (Q09472 whole entry, the tested form may be a part): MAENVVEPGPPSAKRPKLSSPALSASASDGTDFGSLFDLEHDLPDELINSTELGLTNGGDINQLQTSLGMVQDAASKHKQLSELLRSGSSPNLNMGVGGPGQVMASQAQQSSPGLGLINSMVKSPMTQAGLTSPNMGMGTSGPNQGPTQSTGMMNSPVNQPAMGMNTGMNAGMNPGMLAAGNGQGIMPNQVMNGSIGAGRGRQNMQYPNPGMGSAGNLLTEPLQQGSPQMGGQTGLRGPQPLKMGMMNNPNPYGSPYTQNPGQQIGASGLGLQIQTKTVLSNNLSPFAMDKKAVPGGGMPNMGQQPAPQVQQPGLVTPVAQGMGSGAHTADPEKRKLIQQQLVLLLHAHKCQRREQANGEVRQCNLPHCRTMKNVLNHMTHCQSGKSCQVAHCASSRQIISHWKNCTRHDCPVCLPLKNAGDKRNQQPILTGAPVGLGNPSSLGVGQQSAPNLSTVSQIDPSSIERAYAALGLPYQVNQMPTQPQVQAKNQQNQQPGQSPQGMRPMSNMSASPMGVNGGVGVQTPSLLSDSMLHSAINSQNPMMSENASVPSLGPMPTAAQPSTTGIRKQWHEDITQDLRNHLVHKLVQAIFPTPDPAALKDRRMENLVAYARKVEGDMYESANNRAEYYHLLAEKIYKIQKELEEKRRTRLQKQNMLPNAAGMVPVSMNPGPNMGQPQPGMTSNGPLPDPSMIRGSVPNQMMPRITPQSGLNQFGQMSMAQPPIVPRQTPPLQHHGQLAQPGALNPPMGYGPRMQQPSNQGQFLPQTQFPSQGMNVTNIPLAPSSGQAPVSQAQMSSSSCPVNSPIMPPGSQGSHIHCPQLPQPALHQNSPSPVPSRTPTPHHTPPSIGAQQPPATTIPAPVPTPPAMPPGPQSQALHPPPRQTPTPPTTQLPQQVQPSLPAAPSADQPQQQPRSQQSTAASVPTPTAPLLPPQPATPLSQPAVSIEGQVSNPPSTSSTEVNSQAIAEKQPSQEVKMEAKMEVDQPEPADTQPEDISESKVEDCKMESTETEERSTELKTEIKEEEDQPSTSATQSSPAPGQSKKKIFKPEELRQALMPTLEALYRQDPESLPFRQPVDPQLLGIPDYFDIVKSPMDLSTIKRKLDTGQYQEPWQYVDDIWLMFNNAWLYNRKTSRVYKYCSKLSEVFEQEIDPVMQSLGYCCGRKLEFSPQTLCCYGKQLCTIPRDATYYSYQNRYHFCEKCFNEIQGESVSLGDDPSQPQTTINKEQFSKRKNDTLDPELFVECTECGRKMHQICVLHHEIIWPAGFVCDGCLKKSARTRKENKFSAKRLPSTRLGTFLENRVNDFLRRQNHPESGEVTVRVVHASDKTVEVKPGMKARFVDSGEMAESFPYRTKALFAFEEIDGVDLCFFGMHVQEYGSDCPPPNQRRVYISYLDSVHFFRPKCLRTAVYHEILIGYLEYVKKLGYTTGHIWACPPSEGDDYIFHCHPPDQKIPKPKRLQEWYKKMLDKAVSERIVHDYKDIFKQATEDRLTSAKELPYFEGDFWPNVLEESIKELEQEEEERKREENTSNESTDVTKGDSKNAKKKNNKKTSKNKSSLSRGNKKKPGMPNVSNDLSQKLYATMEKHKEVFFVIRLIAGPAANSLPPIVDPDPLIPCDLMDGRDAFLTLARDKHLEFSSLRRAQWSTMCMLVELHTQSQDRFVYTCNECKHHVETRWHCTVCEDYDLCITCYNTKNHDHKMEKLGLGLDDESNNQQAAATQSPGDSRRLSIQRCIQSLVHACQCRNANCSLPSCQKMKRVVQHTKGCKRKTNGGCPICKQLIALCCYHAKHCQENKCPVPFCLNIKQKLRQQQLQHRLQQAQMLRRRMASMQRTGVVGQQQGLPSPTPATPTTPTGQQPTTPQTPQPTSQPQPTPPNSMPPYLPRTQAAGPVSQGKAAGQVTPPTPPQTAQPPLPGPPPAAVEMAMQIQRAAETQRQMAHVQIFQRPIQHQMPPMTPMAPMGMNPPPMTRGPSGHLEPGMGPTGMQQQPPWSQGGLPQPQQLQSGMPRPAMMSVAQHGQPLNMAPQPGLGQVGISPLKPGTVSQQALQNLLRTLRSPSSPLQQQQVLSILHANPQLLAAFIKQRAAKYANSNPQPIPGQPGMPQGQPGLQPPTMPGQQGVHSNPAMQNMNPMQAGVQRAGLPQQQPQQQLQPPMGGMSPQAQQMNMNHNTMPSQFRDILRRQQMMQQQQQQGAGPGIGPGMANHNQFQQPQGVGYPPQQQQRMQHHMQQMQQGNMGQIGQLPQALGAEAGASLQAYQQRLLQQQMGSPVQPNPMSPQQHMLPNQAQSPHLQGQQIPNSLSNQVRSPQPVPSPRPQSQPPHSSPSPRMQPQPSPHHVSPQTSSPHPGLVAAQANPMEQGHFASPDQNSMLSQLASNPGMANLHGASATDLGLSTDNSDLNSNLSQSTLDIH
# T2 sequence (Q09472 whole entry, looked up, the tested form may be a part): as the sequence (Q09472 whole entry, the tested form may be a part) above
# T2 sequence (Q92793 whole entry, looked up, the tested form may be a part): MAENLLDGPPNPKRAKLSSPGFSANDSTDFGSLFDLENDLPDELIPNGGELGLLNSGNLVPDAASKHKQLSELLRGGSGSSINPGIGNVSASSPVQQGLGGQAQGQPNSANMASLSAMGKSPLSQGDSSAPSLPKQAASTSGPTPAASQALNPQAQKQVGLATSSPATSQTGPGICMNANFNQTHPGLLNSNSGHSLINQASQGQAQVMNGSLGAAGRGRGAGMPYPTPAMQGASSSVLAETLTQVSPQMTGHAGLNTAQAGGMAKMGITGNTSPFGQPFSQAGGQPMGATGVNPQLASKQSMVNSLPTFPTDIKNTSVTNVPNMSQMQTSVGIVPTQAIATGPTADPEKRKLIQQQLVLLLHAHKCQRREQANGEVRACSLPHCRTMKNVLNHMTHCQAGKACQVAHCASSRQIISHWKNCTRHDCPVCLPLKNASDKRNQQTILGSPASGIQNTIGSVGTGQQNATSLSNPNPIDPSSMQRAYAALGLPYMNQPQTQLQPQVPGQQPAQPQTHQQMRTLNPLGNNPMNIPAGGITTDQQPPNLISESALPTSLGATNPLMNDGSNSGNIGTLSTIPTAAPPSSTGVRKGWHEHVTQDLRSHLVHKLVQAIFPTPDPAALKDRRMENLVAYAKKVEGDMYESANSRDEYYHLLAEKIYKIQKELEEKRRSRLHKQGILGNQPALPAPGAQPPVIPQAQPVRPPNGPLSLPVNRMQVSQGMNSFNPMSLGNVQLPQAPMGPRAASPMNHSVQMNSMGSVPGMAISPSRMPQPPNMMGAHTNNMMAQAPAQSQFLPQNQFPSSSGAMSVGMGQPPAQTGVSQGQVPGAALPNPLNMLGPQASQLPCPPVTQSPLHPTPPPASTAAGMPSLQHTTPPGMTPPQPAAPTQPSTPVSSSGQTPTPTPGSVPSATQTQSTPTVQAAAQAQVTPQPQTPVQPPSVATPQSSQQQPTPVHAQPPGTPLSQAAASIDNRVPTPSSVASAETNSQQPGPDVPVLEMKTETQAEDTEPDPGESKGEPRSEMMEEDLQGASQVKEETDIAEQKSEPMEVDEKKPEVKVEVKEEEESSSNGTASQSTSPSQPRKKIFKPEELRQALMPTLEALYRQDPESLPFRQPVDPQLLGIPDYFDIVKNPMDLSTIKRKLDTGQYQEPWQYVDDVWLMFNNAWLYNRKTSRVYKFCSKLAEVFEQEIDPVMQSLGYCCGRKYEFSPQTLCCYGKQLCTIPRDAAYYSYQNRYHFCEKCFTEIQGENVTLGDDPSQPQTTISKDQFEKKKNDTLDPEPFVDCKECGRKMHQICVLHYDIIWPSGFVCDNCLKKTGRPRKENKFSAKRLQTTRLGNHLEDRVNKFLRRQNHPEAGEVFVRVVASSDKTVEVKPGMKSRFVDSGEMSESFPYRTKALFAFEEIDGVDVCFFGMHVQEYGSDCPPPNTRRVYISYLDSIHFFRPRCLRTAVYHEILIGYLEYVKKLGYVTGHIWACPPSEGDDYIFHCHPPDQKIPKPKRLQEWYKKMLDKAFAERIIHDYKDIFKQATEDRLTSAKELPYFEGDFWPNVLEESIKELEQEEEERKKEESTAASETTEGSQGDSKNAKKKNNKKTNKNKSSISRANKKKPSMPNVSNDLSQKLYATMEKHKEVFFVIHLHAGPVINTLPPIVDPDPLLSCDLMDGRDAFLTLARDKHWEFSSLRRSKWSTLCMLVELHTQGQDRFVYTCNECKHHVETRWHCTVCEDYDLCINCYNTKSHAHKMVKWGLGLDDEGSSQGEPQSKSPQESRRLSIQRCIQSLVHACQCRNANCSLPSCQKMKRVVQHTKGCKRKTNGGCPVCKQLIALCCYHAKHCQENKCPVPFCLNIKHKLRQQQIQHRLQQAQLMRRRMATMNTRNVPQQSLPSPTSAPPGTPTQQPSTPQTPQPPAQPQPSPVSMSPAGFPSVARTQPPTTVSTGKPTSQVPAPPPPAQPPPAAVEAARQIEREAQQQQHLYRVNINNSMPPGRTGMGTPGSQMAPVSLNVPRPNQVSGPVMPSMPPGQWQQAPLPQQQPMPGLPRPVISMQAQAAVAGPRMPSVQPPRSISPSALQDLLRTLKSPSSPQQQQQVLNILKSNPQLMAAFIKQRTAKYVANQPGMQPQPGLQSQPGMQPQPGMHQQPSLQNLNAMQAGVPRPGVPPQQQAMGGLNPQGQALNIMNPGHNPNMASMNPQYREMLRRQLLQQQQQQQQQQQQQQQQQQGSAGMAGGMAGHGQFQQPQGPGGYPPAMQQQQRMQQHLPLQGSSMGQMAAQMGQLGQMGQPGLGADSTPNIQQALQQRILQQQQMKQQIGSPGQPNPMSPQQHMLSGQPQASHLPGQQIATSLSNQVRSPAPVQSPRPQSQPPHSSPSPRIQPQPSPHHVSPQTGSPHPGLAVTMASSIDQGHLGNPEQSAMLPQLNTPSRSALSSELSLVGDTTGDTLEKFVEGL
# CREB-binding protein, sequence (Q92793 whole entry, the tested form may be a part): as the sequence (Q92793 whole entry, looked up, the tested form may be a part) above
smiles,measurement,setting,value
CC(C1CC1)N(Cc1ccccc1)C(=O)CN1C(=O)NC(Cc2c[nH]c3ccccc23)C1=O (stereo not drawn),IC50,[1],5.1 µM
C=C(C)[C@H](CC=C(C)C)C[C@]12C[C@H](CC=C(C)C)C(C)(C)[C@](CC=C(C)C)(C(=O)C(C(=O)c3ccc(O)c(O)c3)=C1O)C2=O,IC50,[1],5 µM
NS(=O)(=O)c1ccc(NC(=O)CN2C(=O)SC(=C3CCCCC3)C2=O)cc1,IC50,[1],11.5 µM
CNC(=O)c1ccc(N2C(=S)N(c3ccc(C#N)c(C(F)(F)F)c3)C(=O)C2(C)C)cc1F,inhibition,[2],inactive
CNC(=O)Nc1ccc2c(c1)[C@@]1(CC2)OC(=O)N(CC(=O)N(Cc2ccc(F)cc2)[C@@H](C)C(F)(F)F)C1=O [A-486],Kd,[3],20 µM
same,INH,[4],> 10 µM
same,INH,[5],> 10 µM
same,INH,[6],> 10 µM
same,IC50,CREB-binding protein,9.03 µM
same,INH,[7],> 10 µM
same,IC50,[1],> 50 µM
same,EC50,[8],> 10 µM
same,EC50,[9],> 10 µM
same,inhibition,[9],inactive
same,inhibition at 10 µM,MAO-B,0%
same,INH,[10],> 10 µM
same,INH,[11],> 10 µM
same,inhibition at 10 µM,MAO-A,7%
same,IC50,[12],> 10 µM
same,INH,[13],> 10 µM
same,EC50,[14],> 10 µM
same,inhibition,[14],inactive
same,inhibition at 10 µM,[15],-3%
